Experiments:
Cannabinoid receptor 2 [1] = biological target: T1, Cannabinoid receptor 2 (Homo sapiens, UniProt P34972); assay: Displacement of [3H]CP-55940 from human CB2 receptor expressed in CHO cells; assay type: cell-based; parameters: concentration or dose not given beside the values
Outline: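 Competitive radioligand binding on membranes from CHO cells expressing hCB2, with [3H]-CP-55,940 as tracer. Compounds were first screened at 10 µM. Ki at CB2 was then determined for those displacing more than 60% of specific binding.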

Cannabinoid receptor 2 [2] = biological target: T1, Cannabinoid receptor 2; assay: Inhibition of human CB2 receptor expressed in CHO cells; assay type: cell-based
Cannabinoid receptor 2 [3] = biological target: T1, Cannabinoid receptor 2; assay: Activity at human CB2 receptor expressed in CHO cells assessed as stimulated [35S]GTP-gamma-S binding relative to control; assay type: functional, cell-based; parameters: concentration or dose not given beside the values

T1 sequence (P34972 whole entry): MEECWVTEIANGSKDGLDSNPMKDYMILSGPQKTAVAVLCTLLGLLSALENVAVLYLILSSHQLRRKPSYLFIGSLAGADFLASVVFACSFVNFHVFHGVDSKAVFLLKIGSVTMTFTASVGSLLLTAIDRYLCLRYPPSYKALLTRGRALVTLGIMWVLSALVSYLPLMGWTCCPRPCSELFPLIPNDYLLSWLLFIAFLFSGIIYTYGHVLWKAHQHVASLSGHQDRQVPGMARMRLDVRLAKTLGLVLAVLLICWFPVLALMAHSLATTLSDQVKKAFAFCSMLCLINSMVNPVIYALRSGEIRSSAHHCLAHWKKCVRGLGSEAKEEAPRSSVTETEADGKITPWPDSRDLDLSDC

Structure (SMILES)	Activity (Cannabinoid receptor 2 [1])	Ki (Cannabinoid receptor 2 [2])	Activity (Cannabinoid receptor 2 [3])
CCCCCn1c(C)c(C(=O)NCCc2ccccc2)c(=O)c2ccccc21	57.3%	–	–
CCCCCn1cc(C(=O)c2ccccc2)c(=O)c2ccccc21	94.5%	0.446 µM	–
CCCCCn1c(C)c(C(=O)NC23CC4CC(C)(CC(C)(C4)C2)C3)c(=O)c2ccccc21	96.7%	0.2 µM	128%
CCCCCn1c(C)c(C(=O)NC(C)c2ccccc2)c(=O)c2ccccc21 (single isomer, unassigned; (-))	91.7%	0.663 µM	186%
CCCCn1cc(C(=O)c2cccc3ccccc23)c(=O)c2ccccc21	77.7%	1.55 µM	–
CCCCCn1cc(C(=O)c2ccc(OC)cc2)c(=O)c2ccccc21	46.9%	–	–
CC12CC3CC(C)(C1)CC(NC(=O)c1cn(Cc4ccc(Br)cc4)c4ccccc4c1=O)(C3)C2	30.5%	–	–
O=C(NC12CC3CC(CC(C3)C1)C2)c1cn(CCN2CCOCC2)c2ccccc2c1=O	101%	0.152 µM	–
CCCCCn1cc(C(=O)c2ccc3c(c2)COC3)c(=O)c2ccccc21	70.2%	> 2 µM	–
CCCCCn1cc(C(=O)NC2CCCc3ccccc32)c(=O)c2ccccc21 (single isomer, unassigned; (+)) [listing 1 of 2 here]	–	–	183%
CCCCCn1cc(C(=O)NC2CCCc3ccccc32)c(=O)c2cc(Cl)ccc21 (single isomer, unassigned; (+)) [listing 1 of 2 here]	92.8%	–	124%
CCCCCn1cc(C(=O)NC2CCCc3ccccc32)c(=O)c2ccccc21 (single isomer, unassigned; (-)) [listing 1 of 2 here]	–	1.01 µM	–
CCCCCn1cc(NC(=O)c2cccc3ccccc23)c(=O)c2ccccc21	97.4%	0.265 µM	139%
CC12CC3CC(C)(C1)CC(NC(=O)c1cn(CCN4CCOCC4)c4ccccc4c1=O)(C3)C2	95.6%	0.221 µM	141%
CCCCCn1cc(C(=O)NC(C)C23CC4CC(CC(C4)C2)C3)c(=O)c2ccccc21 (single isomer, unassigned; (+)) [listing 1 of 2 here]	64.3%	–	172%
CCCCCn1cc(C(=O)NC(C)C23CC4CC(CC(C4)C2)C3)c(=O)c2cc(Cl)ccc21 (racemic) [listing 1 of 2 here]	–	0.222 µM	–
CCCCCn1cc(C(=O)NC(C)C23CC4CC(CC(C4)C2)C3)c(=O)c2ccc(Cl)cc21 (racemic) [listing 1 of 2 here]	–	0.0411 µM	–
CCCCCn1c(C)c(C(=O)NC(C)c2cccc3ccccc23)c(=O)c2ccccc21 (single isomer, unassigned; (-))	70.4%	> 3 µM	–
O=C(c1cn(Cc2ccc(Br)cc2)c2ccccc2c1=O)c1cccc2ccccc12	93.7%	0.966 µM	–
CC(NC(=O)c1cn(CCN2CCOCC2)c2ccccc2c1=O)c1ccccc1 (single isomer, unassigned; (-))	66.5%	< 2 µM	–
CCCCCn1cc(C(=O)NC(C)C23CC4CC(CC(C4)C2)C3)c(=O)c2ccc(Cl)cc21 (single isomer, unassigned; (+)) [listing 1 of 2 here]	–	0.265 µM	–
CCCCCn1cc(CNC23CC4CC(CC(C4)C2)C3)c(=O)c2ccccc21	81.3%	1.67 µM	–
O=C(NCCc1ccccc1)c1cn(CCN2CCOCC2)c2ccccc2c1=O	46.7%	–	–
CCCCCn1cc(C(=O)NC(C)C23CC4CC(CC(C4)C2)C3)c(=O)c2cc(Cl)ccc21 (single isomer, unassigned; (+)) [listing 1 of 2 here]	–	0.144 µM	–

Structure (SMILES)	Activity (Cannabinoid receptor 2 [1])	Ki (Cannabinoid receptor 2 [2])	Activity (Cannabinoid receptor 2 [3])
CC12CC3CC(C)(C1)CC(NC(=O)c1cn(CCCc4ccccc4)c4ccccc4c1=O)(C3)C2	101%	0.16 µM	98.8%
CCCCCn1cc(C(=O)NC2CCCc3ccccc32)c(=O)c2ccccc21 (single isomer, unassigned; (+)) [listing 2 of 2 here]	–	0.0417 µM	–
CC12CC3CC(C)(C1)CC(NC(=O)c1cn(Cc4ccc(Cl)cc4)c4ccccc4c1=O)(C3)C2	48.1%	–	–
CCCCCn1cc(C(=O)NC(C)C23CC4CC(CC(C4)C2)C3)c(=O)c2ccccc21 (stereo in doubt; 24) [listing 1 of 2 here]	–	0.014 µM	–
O=C(c1cn(Cc2ccc(Cl)cc2)c2ccccc2c1=O)c1cccc2ccccc12	96.5%	1.12 µM	–
CCCCCCC(C)(C)c1ccc(C2CC(O)CC[C@H]2CCCO)c(O)c1 (single isomer, unassigned)	–	–	230%
O=C(c1cn(CCC2CCCCC2)c2ccccc2c1=O)c1cccc2ccccc12	78.5%	1.67 µM	–
CCCCCn1cc(C(=O)NC(C)C23CC4CC(CC(C4)C2)C3)c(=O)c2ccccc21 (single isomer, unassigned; (+)) [listing 2 of 2 here]	–	0.202 µM	–
CCCCn1cc(C(=O)c2ccc(OC)cc2)c(=O)c2ccccc21	< 10%	–	–
CCCCCn1cc(C(=O)NC2CCCc3ccccc32)c(=O)c2cc(Cl)ccc21 (racemic) [listing 1 of 2 here]	98.2%	–	98.5%
CCCCCn1cc(C(=O)NC23CC4CC(C)(CC(C)(C4)C2)C3)c(=O)c2cccc(Cl)c21	98.7%	0.0274 µM	187%
CCCCCn1cc(C(=O)NC23CC4CC(C)(CC(C)(C4)C2)C3)c(=O)c2ccc(Cl)cc21	106%	0.0053 µM	51.6%
CCCCCn1cc(C(=O)NC23CC4CC(C)(CC(C)(C4)C2)C3)c(=O)c2cc(Cl)ccc21	86.7%	0.0546 µM	49.6%
O=C(c1c[nH]c2ccccc2c1=O)c1cccc2ccccc12	31%	–	–
CCCCCn1cc(CNCC2CCCc3ccccc32)c(=O)c2ccccc21 (racemic)	63.9%	> 4 µM	–
CCCCCn1cc(C(=O)c2c3ccccc3cc3ccccc23)c(=O)c2ccccc21	76.5%	1.5 µM	–
CCCCCn1cc(C(=O)NC(C)C23CC4CC(CC(C4)C2)C3)c(=O)c2ccc(Cl)cc21 (racemic) [listing 2 of 2 here]	102%	–	56.3%
CCCCCn1cc(C(=O)NC(C)C23CC4CC(CC(C4)C2)C3)c(=O)c2ccccc21 (stereo in doubt; 24) [listing 2 of 2 here]	101%	–	175%
O=C(c1cn(CCN2CCOCC2)c2ccccc2c1=O)c1cccc2ccccc12	46.1%	–	–
CCCCCn1nc(C(=O)NC23CC4CC(C)(CC(C)(C4)C2)C3)c(=O)c2ccccc21	94.6%	0.093 µM	109%
CCCCCn1cc(C(=O)NC(C)C23CC4CC(CC(C4)C2)C3)c(=O)c2ccc(Cl)cc21 (single isomer, unassigned; (+)) [listing 2 of 2 here]	92.9%	–	42.7%
CCCCCn1cc(NC(=O)C23CC4CC(CC(C4)C2)C3)c(=O)c2ccccc21	99.9%	0.0255 µM	120%
CCCCCn1cc(C(=O)NC2CCCc3ccccc32)c(=O)c2cc(Cl)ccc21 (racemic) [listing 2 of 2 here]	–	0.506 µM	–
CCCCCn1cc(C(=O)NC(C)C23CC4CC(CC(C4)C2)C3)c(=O)c2cc(Cl)ccc21 (single isomer, unassigned; (+)) [listing 2 of 2 here]	97.2%	–	76.7%

Structure (SMILES)	Activity (Cannabinoid receptor 2 [1])	Ki (Cannabinoid receptor 2 [2])	Activity (Cannabinoid receptor 2 [3])
CCCCCn1cc(C(=O)c2ccc3ccccc3c2)c(=O)c2ccccc21	74.3%	1.29 µM	–
CCCCCn1cc(C(=O)NC(C)C23CC4CC(CC(C4)C2)C3)c(=O)c2cc(Cl)ccc21 (racemic) [listing 2 of 2 here]	81.8%	–	97.3%
CCCCCn1c(C)c(C(=O)NC(C)c2ccc3ccccc3c2)c(=O)c2ccccc21 (single isomer, unassigned; (-))	62.6%	> 2 µM	–
CCCCCCn1cc(C(=O)c2ccc(OC)cc2)c(=O)c2ccccc21	68.8%	> 2 µM	–
CCCCCn1cc(C(=O)NC23CC4CC(C)(CC(C)(C4)C2)C3)c(=S)c2ccccc21	95.7%	0.0182 µM	65.6%
CC12CC3CC(C)(C1)CC(NC(=O)c1cn(CCc4ccccc4)c4ccccc4c1=O)(C3)C2	95.8%	0.333 µM	141%
O=C(c1cn(CCc2ccccc2)c2ccccc2c1=O)c1cccc2ccccc12	56.8%	–	–
CCCCCn1cc(C(=O)NC(C)C23CC4CC(CC(C4)C2)C3)c(=O)c2ccccc21 (racemic) [listing 1 of 2 here]	–	0.0285 µM	–
CCCCCn1cc(C(=O)NC(C)C23CC4CC(CC(C4)C2)C3)c(=O)c2ccc(Cl)cc21 (single isomer, unassigned; (-)) [listing 1 of 2 here]	102%	–	53.5%
CCCCCn1cc(C(=O)NC(C)C23CC4CC(CC(C4)C2)C3)c(=O)c2ccc(Cl)cc21 (single isomer, unassigned; (-)) [listing 2 of 2 here]	–	0.0261 µM	–
CCCCCn1cc(C(=O)NC23CC4CC(C)(CC(C)(C4)C2)C3)c(=O)c2ncccc21	93.4%	0.259 µM	170%
CCCCCn1cc(C(=O)NC2CCCc3ccccc32)c(=O)c2ccccc21 (single isomer, unassigned; (-)) [listing 2 of 2 here]	90.9%	–	–
CC12CC3CC(C)(C1)CC(NC(=O)c1cn(CCC4CCCCC4)c4ccccc4c1=O)(C3)C2	38.8%	–	157%
O=C(c1cn(CCCc2ccccc2)c2ccccc2c1=O)c1cccc2ccccc12	80.4%	> 2 µM	–
CCCCCn1cc(C(=O)NC2CCCc3ccccc32)c(=O)c2cc(Cl)ccc21 (single isomer, unassigned; (+)) [listing 2 of 2 here]	–	0.121 µM	–
CCCCCn1cc(C(=O)NC(C)C23CC4CC(CC(C4)C2)C3)c(=O)c2cc(Cl)ccc21 (single isomer, unassigned; (-)) [listing 1 of 2 here]	87.7%	–	86.1%
CCCCCCn1cc(C(=O)c2cccc3ccccc23)c(=O)c2ccccc21	89.5%	0.582 µM	–
CCCCCn1cc(C(=O)NC(C)C23CC4CC(CC(C4)C2)C3)c(=O)c2cc(Cl)ccc21 (single isomer, unassigned; (-)) [listing 2 of 2 here]	–	0.235 µM	–
CCCC(C)(C)c1ccc2c(c1)OC(C)(C)[C@@H]1CC=C(C)C[C@@H]21	–	–	201%
CCCCCn1cc(C(=O)NC(C)C23CC4CC(CC(C4)C2)C3)c(=O)c2ccccc21 (racemic) [listing 2 of 2 here]	99.1%	–	156%
CCCCCn1cc(CNCCc2ccccc2)c(=O)c2ccccc21	25.9%	> 4 µM	–
O=C(c1cn(Cc2ccccc2)c2ccccc2c1=O)c1cccc2ccccc12	100%	0.656 µM	–
CCCCCn1cc(C(=O)c2ccc3cc(OC)ccc3c2)c(=O)c2ccccc21	44.1%	–	–

— ChEMBL document CHEMBL1137569, “Pharmacomodulations around the 4-oxo-1,4-dihydroquinoline-3-carboxamides, a class of potent CB2-selective cannabinoid receptor ligands: consequences in receptor affinity and functionality” (J Med Chem, 2007)
